Assay results taken from ChEMBL document CHEMBL3351900, “Conjugation of a nonspecific antiviral sapogenin with a specific HIV fusion inhibitor: a promising strategy for discovering new antiviral therapeutics” (J Med Chem, 2014).
Values after ≈ are worked out from the molar mass of the structure shown. Active and inactive are the calls of the source. No cut-off for these calls is given here. Square brackets hold non-standard residues; d marks the D form. Peptide text beside a SMILES is read from it. * marks the point of attachment. X1 = C=CCOC(=O)[C@]12CC[C@@H](C(=C)C)[C@@H]1[C@H]1CC[C@@H]3[C@@]4(C)CC[C@H](OC(=O)CCc5cn(CC(=O)*)nn5)C(C)(C)[C@@H]4CC[C@@]3(C)[C@]1(C)CC2; X2 = C=CCOC(=O)[C@]12CCC(C)(C)C[C@H]1C1=CC[C@@H]3[C@@]4(C)CC[C@H](OC(=O)CCc5cn(CC(=O)*)nn5)C(C)(C)[C@@H]4CC[C@@]3(C)[C@]1(C)CC2; βAla = NCCC(=O)O

Legend:
[1] = system: Human immunodeficiency virus 1; assay: Antiviral activity against HIV1 3B infected in human MT2 cells assessed as inhibition of viral entry compound treated at 200 nM at 6 hrs post infection measured 3 to 4 days post infection by time-of-addition assay
[2] = system: Human immunodeficiency virus 1; assay: Antiviral activity against T20-sensitive HIV1 NL4-3 harboring gp41 D36G mutant infected in human MT2 cells; type: functional, organism-based
Method in brief: (§1)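 MT-2 cells (1 × 10⁴) infected with 100 TCID₅₀ virus with or without peptides at graded concentrations. Culture supernatants collected on day 4 postinfection; p24 antigen quantified by ELISA. Percent inhibition and EC₅₀ calculated; tested in triplicate, mean ± standard deviation.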

[3] = system: Human immunodeficiency virus 1; assay: Antiviral activity against T20-resistant HIV1 NL4-3 harboring gp41 D36G/V38A mutant infected in human MT2 cells; type: functional, organism-based
Method in brief: as §1

[4] = system: Human immunodeficiency virus 1; assay: Antiviral activity against T20-resistant HIV1 NL4-3 harboring gp41 D36G/V38A/N42D mutant infected in human MT2 cells; type: functional, organism-based
Method in brief: as §1

[5] = system: Human immunodeficiency virus 1; assay: Antiviral activity against T20-resistant HIV1 NL4-3 harboring gp41 D36G/N42T/N43K mutant infected in human MT2 cells; type: functional, organism-based
Method in brief: as §1

[6] = system: Human immunodeficiency virus 1; assay: Antiviral activity against T20-resistant HIV1 NL4-3 harboring gp41 D36G/V38E/N42S mutant infected in human MT2 cells; type: functional, organism-based
Method in brief: as §1

[7] = system: Human immunodeficiency virus 1; assay: Antiviral activity against T20-resistant HIV1 NL4-3 harboring gp41 D36G/V38A/N42T mutant infected in human MT2 cells; type: functional, organism-based
Method in brief: as §1

[8] = system: Human immunodeficiency virus 1; assay: Ratio of EC50 for T20-resistant HIV1 NL4-3 harboring gp41 D36G/V38A mutant infected in human MT2 cells to EC50 for T20-sensitive HIV1 NL4-3 harboring gp41 D36G mutant infected in human MT2 cells; type: functional
Method in brief: (§2)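 MT-2 cells (1 × 10⁴) infected with 100 TCID₅₀ of HIV-1 NL4-3 gp41 mutant virus with or without peptide at graded concentrations. Culture supernatants collected on day 4 postinfection and p24 antigen measured by ELISA. Percent inhibition and EC₅₀ calculated, triplicate, mean ± standard deviation. Fold change = EC₅₀ against each mutant divided by EC₅₀ against the D36G strain.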

[9] = system: Human immunodeficiency virus 1; assay: Ratio of EC50 for T20-resistant HIV1 NL4-3 harboring gp41 D36G/V38A/N42D mutant infected in human MT2 cells to EC50 for T20-sensitive HIV1 NL4-3 harboring gp41 D36G mutant infected in human MT2 cells; type: functional
Method in brief: as §2

[10] = system: Human immunodeficiency virus 1; assay: Ratio of EC50 for T20-resistant HIV1 NL4-3 harboring gp41 D36G/N42T/N43K mutant infected in human MT2 cells to EC50 for T20-sensitive HIV1 NL4-3 harboring gp41 D36G mutant infected in human MT2 cells; type: functional
Method in brief: as §2

[11] = system: Human immunodeficiency virus 1; assay: Ratio of EC50 for T20-resistant HIV1 NL4-3 harboring gp41 D36G/V38E/N42S mutant infected in human MT2 cells to EC50 for T20-sensitive HIV1 NL4-3 harboring gp41 D36G mutant infected in human MT2 cells; type: functional
Method in brief: as §2

[12] = system: Human immunodeficiency virus 1; assay: Ratio of EC50 for T20-resistant HIV1 NL4-3 harboring gp41 D36G/V38A/N42T mutant infected in human MT2 cells to EC50 for T20-sensitive HIV1 NL4-3 harboring gp41 D36G mutant infected in human MT2 cells; type: functional
Method in brief: as §2

Rattus norvegicus [13] = assay: AUC (0 to t) in rat at 4 mg/kg, iv administered as single dose; type: ADME, organism-based, Plasma; parameters: dose 4 mg/kg, route intravenous; conditions: in vivo
Method in brief: (§3)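 Rats given one intravenous dose of 4 mg/kg. Peptide measured in plasma over time. Parameters (AUC(0−t), MRT(0−t), t1/2, Vd, Cmax) derived by model-independent analysis.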

[14] = Mean residence time in rat at 4 mg/kg, iv administered as single dose; type: ADME, organism-based; parameters: dose 4 mg/kg, route intravenous; conditions: in vivo
Method in brief: as §3

Rattus norvegicus [15] = assay: Half life in rat at 4 mg/kg, iv at 4 mg/kg, iv administered as single dose; type: ADME, organism-based; conditions: in vivo
Method in brief: as §3

[16] = Volume of distribution in rat at 4 mg/kg, iv administered as single dose; type: ADME, organism-based; parameters: dose 4 mg/kg, route intravenous; conditions: in vivo
Method in brief: as §3

Rattus norvegicus [17] = assay: Cmax in rat at 4 mg/kg, iv administered as single dose; type: ADME, organism-based; parameters: dose 4 mg/kg, route intravenous; conditions: in vivo
Method in brief: as §3

[18] = Half life in rat liver homogenate at 8 ug/ml; type: ADME, tissue-based
[19] = Half life of the compound at 8 ug/ml by proteinase K digestion assay; type: ADME
[20] = Half life in rat kidney homogenate at 8 ug/ml; type: ADME, tissue-based
[21] = Solubility of the compound in pure water by UV spectrophotometry; type: physicochemical
Method in brief: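 About 1 mg of peptide dissolved in 10 μL water or PBS and centrifuged. Supernatant concentration of the tyrosine-containing conjugate determined from UV absorbance at 280 nm.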

[22] = system: Human immunodeficiency virus 1; assay: Antiviral activity against HIV1 3B infected in human MT2 cells assessed as inhibition of viral p24 antigen production by ELISA; type: functional, organism-based; conditions: Human immunodeficiency virus 1, 3B
Method in brief: as §1

[23] = Cytotoxicity against human MT2 cells after 4 days by XTT assay; type: cell-based
Method in brief: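 MT-2 cells (5 × 10⁵/mL) mixed with equal volumes of graded conjugate concentrations and held at 37 °C for 4 days. XTT (1 mg/mL) with 0.02 μM phenazine methosulfate added for 4 h, then A450 read. CC50 calculated from the dose–response.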

[24] = system: Human immunodeficiency virus 1; assay: Antiviral activity against HIV1 BaL infected in human […] cells assessed as inhibition of viral replication; type: functional, organism-based; conditions: Human immunodeficiency virus 1, BaL
Method in brief: as §1

[25] = Selectivity index, ratio of CC50 for human MT2 cells to EC50 for HIV1 3B infected in human MT2 cells; type: toxicity, cell-based; conditions: read-out: Ratio CC50/EC50
[26] = biological target: GP41 (Human immunodeficiency virus 1) (UniProt Q76270); assay: Ratio of EC50 for HIV1 gp41-induced cell-cell fusion between viral envelope expressing human HL2/3 cells to CD4/CCR5 receptor expressing TZM-bl cells with wash out to EC50 for HIV1 gp41-induced cell-cell fusion between viral envelope expressing human HL2/3 cells to CD4/CCR5 receptor expressing TZM-bl cells; type: cell-based
Method in brief: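 Peptides preincubated with TZM-bl cells at 37 °C for 1 h, with or without washing away unbound peptide. EC50 compared between washed and unwashed cells, giving the n-fold change. Triplicates, mean ± SD.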

[27] = system: Human immunodeficiency virus 1; assay: Antiviral activity against HIV1 3B infected in human MT2 cells assessed as inhibition of viral entry compound treated at 100 nM at 1 hr post infection measured 3 to 4 days post infection by time-of-addition assay

Question: Which inhibition [1] does the source give for Cc1cn([C@H]2C[C@H](N=[N+]=[N-])[C@@H](CO)O2)c(=O)[nH]c1=O here?
Answer: Its inhibition is “Active”.

Question: What does the source list for C=CCOC(=O)[C@]12CC[C@@H](C(=C)C)[C@@H]1[C@H]1CC[C@@H]3[C@@]4(C)CC[C@H](OC(=O)CCc5cn(CC(=O)NCCCC[C@H](NC(=O)CCNC(=O)[C@H](CC(C)C)NC(=O)[C@H](CC(C)C)NC(=O)[C@H](CCC(=O)O)NC(=O)[C@H](CCC(N)=O)NC(=O)[C@H](CCC(=O)O)NC(=O)[C@H](CC(N)=O)NC(=O)[C@H](CCCCN)NC(=O)[C@H](CCC(=O)O)NC(=O)[C@H](CCC(N)=O)NC(=O)[C@H](CCC(N)=O)NC(=O)[C@H](CC(N)=O)NC(=O)[C@H](CCC(N)=O)NC(=O)[C@H](CO)NC(=O)[C@H](CCC(=O)O)NC(=O)[C@H](CCC(=O)O)NC(=O)[C@@H](NC(=O)[C@H](CC(C)C)NC(=O)[C@H](CO)NC(=O)[C@H](Cc6cnc[nH]6)NC(=O)[C@@H](NC(=O)[C@H](CC(C)C)NC(=O)[C@H](CO)NC(=O)[C@@H](NC(=O)[C@H](Cc6ccc(O)cc6)NC(=O)[C@H](CC(N)=O)NC(=O)[C@H](CC(N)=O)NC(C)=O)[C@@H](C)O)[C@@H](C)CC)[C@@H](C)CC)C(N)=O)nn5)C(C)(C)[C@@H]4CC[C@@]3(C)[C@]1(C)CC2 (Ac-NNYTSLIHSLIEESQNQQEKNEQELL[βAla]K(X1)-NH2)?
Answer: EC50 [2]: 0.0292 µM; EC50 [3]: 0.135 µM; EC50 [4]: 0.0344 µM; EC50 [5]: 0.192 µM; EC50 [6]: 0.322 µM; EC50 [7]: 0.308 µM; Ratio EC50 [8]: 4.6; Ratio EC50 [9]: 1.2; Ratio EC50 [10]: 6.5; Ratio EC50 [11]: 11; Ratio EC50 [12]: 10; AUCt (Rattus norvegicus [13]): 101 µg·h/mL; MRT [14]: 191 min; t1/2 (Rattus norvegicus [15]): 188 min; Vd [16]: 0.17 L/kg; Cmax (Rattus norvegicus [17]): 40400 ng/mL; half-life at 8 ug/ml [18]: 48.9 min; half-life at 8 ug/ml [19]: 54.3 min; half-life at 8 ug/ml [20]: 35.9 min; solubility [21]: 18.2 mg/mL (≈ 4.55 mM); EC50 [22]: 0.00428 µM; CC50 at 96 h [23]: 14.3 µM; EC50 [24]: 0.0069 µM; selectivity ratio [25]: 3350; Ratio EC50 [26]: 11; inhibition [27]: Active

Question: Which results are given for C=CCOC(=O)[C@]12CCC(C)(C)C[C@H]1C1=CC[C@@H]3[C@@]4(C)CC[C@H](OC(=O)CCc5cn(CC(=O)NCCCC[C@H](NC(=O)CCNC(=O)[C@H](CC(C)C)NC(=O)[C@H](CC(C)C)NC(=O)[C@H](CCC(=O)O)NC(=O)[C@H](CCC(N)=O)NC(=O)[C@H](CCC(=O)O)NC(=O)[C@H](CC(N)=O)NC(=O)[C@H](CCCCN)NC(=O)[C@H](CCC(=O)O)NC(=O)[C@H](CCC(N)=O)NC(=O)[C@H](CCC(N)=O)NC(=O)[C@H](CC(N)=O)NC(=O)[C@H](CCC(N)=O)NC(=O)[C@H](CO)NC(=O)[C@H](CCC(=O)O)NC(=O)[C@H](CCC(=O)O)NC(=O)[C@@H](NC(=O)[C@H](CC(C)C)NC(=O)[C@H](CO)NC(=O)[C@H](Cc6cnc[nH]6)NC(=O)[C@@H](NC(=O)[C@H](CC(C)C)NC(=O)[C@H](CO)NC(=O)[C@@H](NC(=O)[C@H](Cc6ccc(O)cc6)NC(=O)[C@H](CC(N)=O)NC(=O)[C@H](CC(N)=O)NC(C)=O)[C@@H](C)O)[C@@H](C)CC)[C@@H](C)CC)C(N)=O)nn5)C(C)(C)[C@@H]4CC[C@@]3(C)[C@]1(C)CC2 (Ac-NNYTSLIHSLIEESQNQQEKNEQELL[βAla]K(X2)-NH2)?
Answer: solubility [21]: 12.4 mg/mL (≈ 3.1 mM); EC50 [22]: 0.00311 µM; CC50 at 96 h [23]: 8.22 µM; EC50 [24]: 0.000271 µM; selectivity ratio [25]: 2640
